This is a sample that favours compounds with a hit; in the whole collection about 1.4% have one here.
HTRA1 inhibitor = HTRA1 serine protease inhibitors, primary screen, biochemical, fluorescence polarization, HTS. Q92743. recombinant HTRA1, FP-rhodamine activity-based probe. inhibition, % at 5.96 µM. hit rate 0.5% among 340,000. AID 504803, 2011; in the data active = inhibition above about 36%
RBBP9 inhibitor = human RBBP9 inhibitors, primary screen, biochemical, fluorescence polarization, FP-Rh probe, HTS; inhibition, % at 7.94 µM; hit rate 0.2% among 220,000; AID 1515, 2009; recombinant RBBP9; Serine hydrolase RBBP9 (Homo sapiens), O75884;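 active = inhibition above the campaign mean of all tested compounds plus 3 SD, cut at about 14% in these data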
Target sequence (O75884 whole entry, looked up): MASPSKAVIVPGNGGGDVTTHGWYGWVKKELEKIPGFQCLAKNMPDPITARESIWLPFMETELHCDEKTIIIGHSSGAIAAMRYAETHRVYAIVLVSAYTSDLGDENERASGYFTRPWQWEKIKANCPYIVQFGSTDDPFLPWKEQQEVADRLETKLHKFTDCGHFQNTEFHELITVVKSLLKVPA
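Assay system: recombinant human RBBP9; Reagent: Serine-hydrolase probe FP-Rh, 375 nM pre-mixing; Doses: 7.94 µM single dose, 0.794% DMSO; Incubation: 30 min then 45 min, 25 °C; Detection: fluorescence polarization (mP), excitation 525 nm, emission 598 nm; Evaluation: percent inhibition from mP, scaled between DMSO and no-protein wells.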
SIAE inh = human SIAE inhibitors, primary screen, biochemical, fluorescence polarization, FP-Rh probe, 1536-well HTS; Sialate O-acetylesterase (Homo sapiens), Q9HAT2; SIAE FP-Rh probe binding; inhibition, % at 9.66 µM; hit rate 0.69% among 370,000;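 active = inhibition above a cutoff: mean of compounds within the control limits plus 3 SD of those, cut at about 17% in these data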
mABHD4 FP = ABHD4 inhibitors, primary screen, biochemical, fluorescence polarization, mouse; inhibition, % at 8.92 µM; purified mABHD4, FP-Rh probe fluorescence polarization; hit rate 0.54% among 370,000; AID 720543, 2013;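 active = inhibition exceeding the mean over every tested compound plus 3 SD, cut at about 30% in these data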
Target sequence (Q8VD66 whole entry, looked up): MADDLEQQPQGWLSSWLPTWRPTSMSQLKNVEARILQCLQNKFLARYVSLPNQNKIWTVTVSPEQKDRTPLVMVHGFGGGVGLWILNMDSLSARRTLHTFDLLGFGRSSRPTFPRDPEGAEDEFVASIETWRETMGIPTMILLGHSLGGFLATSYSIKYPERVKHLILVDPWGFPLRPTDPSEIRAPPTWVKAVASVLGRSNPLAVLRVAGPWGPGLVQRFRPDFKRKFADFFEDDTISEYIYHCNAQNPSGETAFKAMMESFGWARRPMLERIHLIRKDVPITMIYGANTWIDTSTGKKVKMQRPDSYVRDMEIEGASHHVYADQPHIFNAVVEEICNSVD
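Doses – 8.92 µM, single dose · Material – wild-type mouse ABHD4 protein · Replication – single well per compound (singlicate) · Measure – percent inhibition of probe binding, normalized to plate controls · Schedule – 45 min compound pre-incubation plus 60 min probe step, 25 °C · Detection – fluorescence polarization with parallel and perpendicular emission, 525/598 nm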
mABHD4 conf = ABHD4 inhibitors, retest, confirmation, biochemical, fluorescence polarization, mouse; shares compounds with mABHD4 FP; purified mABHD4, FP-Rh probe fluorescence polarization; inhibition, % at 8.92 µM; hit rate 55% among 1,800; AID 720658, 2013;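 active = mean inhibition across replicates above the hit cutoff set in the primary screen, cut at about 30% in these data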
Numbers stand for hits; i = inactive; nt = not tested or not shown.

SMILES	HTRA1 inhibitor	RBBP9 inhibitor	SIAE inh	mABHD4 FP	mABHD4 conf
CCn1nc([N+](=O)[O-])c(C(C#N)c2nc3ccccc3n2C)c(Cl)c1=O (configuration not stated)	i	i	i	i	nt
COc1ccc(C(=O)Oc2cc(OC)cc(OC)c2C(C)=O)cc1	i	i	i	38	41
O=C(COC(=O)c1cccnc1Cl)Nc1ccc(N2CCOCC2)cc1	i	nt	i	i	nt
O=C1NC(=O)/C(=C\c2ccc(O)cc2O)S1	i	i	i	30	i
CCc1ccc(Nc2n[n+](-c3ccccc3)c(-c3c(Cl)cccc3Cl)s2)cc1	i	nt	i	42	47
COc1cc(NC(=O)c2cccs2)c(OC)cc1NC(=O)c1cccs1	i	nt	nt	nt	nt
CCN(CC)S(=O)(=O)c1ccc2c(c1)NC(=O)C1CCCN21 (configuration not stated)	i	nt	i	31.2	43.9
CC(CSc1nc2ccccc2s1)Cn1c(N2CCCC2)nc2c1c(=O)[nH]c(=O)n2C (configuration not stated)	i	i	i	39	42
O=C(COCc1ccncc1)N1CCN(c2ccc(F)cc2Cl)CC1	nt	nt	i	i	nt
COc1ccccc1-c1sc2ccccc2c1C#Cc1ccc(N(C)C)cc1	i	nt	i	i	nt
O=C(O)c1ccc2c(c1)C1C=CCC1C(c1cc3c(cc1Br)OCO3)N2 (configuration not stated)	i	i	i	i	nt
CC(=O)N1CCN(c2ccc(NCc3ccc(Br)o3)cc2)CC1	i	nt	i	38	i
COc1cc(-c2nnc(CSc3nnc(N)s3)o2)cc(OC)c1OC	i	i	i	i	nt
N#Cc1cc(F)cc(OCCCN2CCC(C(O)(c3ccccc3)c3ccccc3)CC2)c1	nt	nt	i	i	nt
Oc1ccc(/C=N/N2CCN(C3c4ccccc4-c4ccccc43)CC2)cc1	i	i	i	i	nt
Cc1ccc(NC2Sc3ccccc3NC2=O)cc1Cl (configuration not stated)	i	i	i	i	nt
COc1cc(Nc2ccc(C(=O)O)cc2[N+](=O)[O-])cc(OC)c1	i	i	i	36.5	57.1
CCCCCCCN(c1ccccc1)[C@@H]1C[C@H]2CCCC(=O)N3CC[C@@H](C1)[C@@H]23	i	nt	i	31	53
COc1ccc(OC)c2c1C(=O)CC2C (configuration not stated)	i	nt	i	i	nt
CCCCN(C(=O)c1cccc(S(=O)(=O)N2CCN(C)CC2)c1)c1c(N)n(CCC)c(=O)[nH]c1=O	i	nt	i	i	nt
CCOC(=O)C(NC(=O)c1ccccc1)=C1C=C(C)OC(C)=C1	i	i	i	i	nt
O=C(NCCCO)c1ccc2nc(-c3ccco3)c(-c3ccco3)nc2c1	i	i	i	37	i
COc1ccc(C(=O)Nc2nc(CC(=O)NCCc3ccccc3)cs2)cc1	i	nt	i	i	nt
CCc1nc2c(OCCC3CCCCC3)cccn2c1N(C)C(=O)c1ccc(OC)cc1	nt	nt	i	i	nt
CCN=c1scc(C)n1/N=C/c1cc(Br)c(O)c(Br)c1	i	i	i	55	66
SMILES	HTRA1 inhibitor	RBBP9 inhibitor	SIAE inh	mABHD4 FP	mABHD4 conf
CC1CC(C)C(=O)C(C(CC2CC(=O)NC(=O)C2)OC(=O)CC(=O)c2ccccc2)C1 (configuration not stated)	i	nt	i	60	i
CC[C@@]1(C(=O)OC)N[C@H](CN(C)C(=O)c2ccc(F)cc2)[C@@H]2C(=O)N(Cc3ccccc3)C(=O)[C@@H]21	i	nt	i	i	nt
COc1ccc(C(=O)NCC(=O)N/N=C/c2cccc(OC(=O)c3ccco3)c2)cc1OC	i	i	i	i	nt
Nc1ccc(O)cc1C(=O)OCC(=O)C12CC3CC(CC(C3)C1)C2	i	i	i	52.4	35.3
O=C1C=C(c2ccccc2)C(=O)N1Nc1ccccc1	i	i	i	30.8	i
O=C(O)CCCN1C(=O)/C(=C/C=C/c2ccco2)SC1=S	i	i	i	43	i
Cc1ccc(S(=O)(=O)N2CCCC2C(=O)NCc2ccccc2Cl)cc1 (configuration not stated)	i	nt	i	i	nt
CCC(CO)Oc1cc(NCc2ccc(Cl)cc2)c2ncn(C(C)C)c2c1 (configuration not stated)	i	nt	i	i	nt
Cc1ccc(-n2nc(C)c3c2OC(N)=C(C#N)C3c2ccco2)cc1 (configuration not stated)	i	i	i	41.0	i
Cc1ccc2c3c(cccc13)-c1ccccc1C2=O	i	i	i	i	nt
c1ccc(-c2csc(Nc3ccc4c(c3)OCO4)n2)cc1	nt	nt	i	31	i
COc1cc2[nH]c(=S)nc(NC3CCCCCC3)c2cc1OC	i	i	i	i	nt
CCCCNc1c(-c2ccc(SC(C)CC)cc2)nc2ccccn12 (configuration not stated)	i	nt	i	40	69
O=C(NCCN1CCC(n2c(=O)[nH]c3ccccc32)CC1)c1ccc(F)cc1Cl	nt	nt	i	i	nt
C[C@@H]1COc2cc(N3CCSCC3)ccc2S(=O)(=O)N1	nt	nt	i	i	nt
NS(=O)(=O)c1cccc2c1c([N+](=O)[O-])cc1nc(O)c(O)nc12	i	nt	i	30.7	i
CCc1ccc(O)c(CNCCNCc2cc(CC)ccc2O)c1	i	nt	i	i	nt
O=C(N/N=C/c1ccncc1)c1cc([N+](=O)[O-])cc([N+](=O)[O-])c1O	i	i	i	31.8	36.0
Cc1cccc2c(N=Nc3ccc(S(=O)(=O)Nc4ccc(Cl)cc4)cc3[N+](=O)[O-])c(O)[nH]c12	i	i	i	40.0	38.3
N#Cc1cccc(S(=O)(=O)NCC(=O)NCCCc2ccccc2)c1	i	nt	i	i	nt
O=C(CNc1cccc2ccccc12)N/N=C/c1ccc[nH]1	i	i	i	i	nt
CCOC(=O)/C(=N\Nc1ccccc1)P(=O)(c1ccccc1)c1ccccc1	i	i	i	29.8	i
Cc1ccc(S(=O)(=O)NNC(=O)C(=O)NNc2ccccn2)cc1	i	i	i	42	35
Cc1ccc(N/C=C/C(=O)c2cccs2)cc1C	nt	i	i	i	nt
Oc1ccc(NC(=S)Nc2ccccc2)cc1	i	i	i	42.4	i
CC(=O)/C=C1\OCc2cc(OCc3ccccc3)ccc21	nt	nt	i	i	nt
CCN(C(=S)NC(=O)c1ccco1)c1cccc2ccccc12	i	nt	i	36	i
CC1CCC/C(=N/Nc2nc3ccccc3s2)C1 (configuration not stated)	i	i	i	37.9	i
CO[C@H]1C=CO[C@@]2(C)Oc3c(C)c(O)c4c(O)c(c(C=NN5CCN(C)CC5)c(O)c4c3C2=O)NC(=O)C(C)=CC=C[C@H](C)[C@H](O)[C@@H](C)[C@@H](O)[C@@H](C)[C@H](OC(C)=O)[C@@H]1C	i	i	i	33.0	i
